Source: ChEMBL document CHEMBL1121898, “Potential antiestrogens. Synthesis and evaluation of mammary tumor inhibiting activity of 1,2-dialkyl-1,2-bis(3'-hydroxyphenyl)ethanes” (1981)
The source made the active and inactive calls.

Experiments:
Rattus norvegicus [1] = organism: Rattus norvegicus; test: Percent change in DMBA-induced hormone-dependent mammary carcinoma tumor area at 2.25 mg after 28 days; format: functional
Procedure, shortened: (§1)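 DMBA-induced, hormone-dependent mammary adenocarcinoma in SD rats. Rats bearing at least one tumor >140 mm² were placed in groups of ten. Compound was given sc as a single dose (mg/kg) daily Monday–Thursday and a double dose on Friday. Tumors were counted at the start and as new tumors; responses were scored as complete remission (not palpable), partial remission (≥50% reduction), no change or progression. Tumor area and body weight were recorded as % change.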

[2] = biological target: T1, Estrogen receptor (Mus musculus) (UniProt O08537+P19785); test: Inhibitory activity in mouse uterine weight test at 500 ug; format: functional
T1 sequence (O08537 whole entry, looked up): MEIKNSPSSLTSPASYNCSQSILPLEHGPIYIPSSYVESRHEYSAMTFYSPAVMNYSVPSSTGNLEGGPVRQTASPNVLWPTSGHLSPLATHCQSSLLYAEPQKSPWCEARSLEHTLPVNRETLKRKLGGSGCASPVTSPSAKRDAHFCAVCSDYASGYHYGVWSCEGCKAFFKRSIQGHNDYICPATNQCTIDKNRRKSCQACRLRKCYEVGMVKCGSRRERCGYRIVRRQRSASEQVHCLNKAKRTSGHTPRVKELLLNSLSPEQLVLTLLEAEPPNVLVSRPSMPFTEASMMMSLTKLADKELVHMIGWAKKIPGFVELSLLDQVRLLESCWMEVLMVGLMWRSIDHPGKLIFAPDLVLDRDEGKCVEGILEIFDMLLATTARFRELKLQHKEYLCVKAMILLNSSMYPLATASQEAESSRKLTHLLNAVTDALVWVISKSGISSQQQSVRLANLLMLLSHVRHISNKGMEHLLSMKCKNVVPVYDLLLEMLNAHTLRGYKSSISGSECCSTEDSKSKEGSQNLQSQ
T1 sequence (P19785 whole entry, looked up): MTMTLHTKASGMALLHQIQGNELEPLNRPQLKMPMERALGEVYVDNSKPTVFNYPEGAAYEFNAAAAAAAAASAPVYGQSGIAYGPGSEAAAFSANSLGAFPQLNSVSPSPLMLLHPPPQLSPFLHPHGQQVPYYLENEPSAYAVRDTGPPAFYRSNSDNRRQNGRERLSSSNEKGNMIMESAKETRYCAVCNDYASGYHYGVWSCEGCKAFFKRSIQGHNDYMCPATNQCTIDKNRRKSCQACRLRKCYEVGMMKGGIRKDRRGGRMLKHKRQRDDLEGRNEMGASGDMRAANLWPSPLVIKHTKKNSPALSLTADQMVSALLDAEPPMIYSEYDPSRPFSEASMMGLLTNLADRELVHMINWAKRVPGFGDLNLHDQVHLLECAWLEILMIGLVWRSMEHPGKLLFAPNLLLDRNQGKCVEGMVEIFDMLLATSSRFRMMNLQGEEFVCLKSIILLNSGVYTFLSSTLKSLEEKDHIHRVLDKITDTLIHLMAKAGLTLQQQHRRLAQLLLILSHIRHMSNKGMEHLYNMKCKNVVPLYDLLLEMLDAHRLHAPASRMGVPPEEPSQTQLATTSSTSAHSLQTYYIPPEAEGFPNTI
Procedure, shortened: (§2)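 Immature female NMRI mice, 20 days old (14.5 ± 1.2 g), in random groups of 10. They received sc injections daily for 3 days of 0.1 mL olive oil containing test compound, with estrone 0.1 μg given to stimulate uterine growth. Uteri were removed 24 h after the last injection and weighed (mean ± SD). Result is percent inhibition of the estrone-stimulated uterine weight gain.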

[3] = biological target: T1, Estrogen receptor (Mus musculus); test: Antiestrogenic activity in uterotrophic test in mice at 5 ug; format: functional
Procedure, shortened: (§3)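 Immature female NMRI mice, 20 days old (14.5 ± 1.2 g), randomly grouped 10 per group. Each received a daily sc injection for 3 days of 0.1 mL olive oil solution containing test compound, together with estrone to stimulate uterine growth. Uteri were removed 24 h after the last injection and weighed. Results are reported as % inhibition of the estrone-stimulated uterine weight gain, mean ± SD.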

[4] = biological target: T1, Estrogen receptor (Mus musculus); test: Estrogenic activity in uterotrophic test in mice at 1500 ug; format: functional
Procedure, shortened: (§4)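 Uterine growth stimulation in immature female NMRI mice, 20 days old (14.5 ± 1.2 g), 10 per group. Test compound in 0.1 mL olive oil was given sc daily for 3 days. Uteri were excised 24 h after the final injection and weighed. Effect is reported as mean ± SD.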

Rattus norvegicus [5] = organism: Rattus norvegicus; test: Final number of DMBA-induced hormone-dependent mammary carcinoma tumors in rats at 9 mg; format: functional
Procedure, shortened: (§5)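 Sprague-Dawley rats carrying DMBA-induced, hormone-dependent mammary adenocarcinoma, at least one tumor >140 mm², were placed in groups of ten. Compounds were given sc, with doses in mg/kg: a single daily dose Monday to Thursday and a double dose on Friday. Ovariectomy served as a comparator group. New tumors arising during the test were counted.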

[6] = biological target: T1, Estrogen receptor (Mus musculus); test: Estrogenic activity in uterotrophic test in mice at 9 ug; format: functional
Procedure, shortened: (§6)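 Immature (20-day-old) female NMRI mice, 14.5 ± 1.2 g, randomized into groups of 10. Given the test compound sc daily for 3 days in 0.1 mL olive oil. Uteri removed 24 h after the last injection; uterine weight taken as the read-out, means ± SD. Dose in μg.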

Mus musculus [7] = organism: Mus musculus; test: Vaginal cornification test in mice at 0.1 ug; predominant cellular component leucocytes (diestrus); format: functional, organism-based
Rattus norvegicus [8] = organism: Rattus norvegicus; test: Progression of DMBA-induced hormone-dependent mammary carcinoma tumors in rats at 9 mg; format: functional
[9] = biological target: T1, Estrogen receptor (Mus musculus); test: Estrogenic activity in uterotrophic test in mice at 90 ug; format: functional; procedure, shortened: as §6
Rattus norvegicus [10] = organism: Rattus norvegicus; test: Complete remission of DMBA-induced hormone-dependent mammary carcinoma tumors in rats at 9 mg; format: functional
Procedure, shortened: (§7)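 Female SD rats bearing DMBA-induced, hormone-dependent mammary adenocarcinoma, with at least one tumor >140 mm², were grouped in tens. Dosing was sc per kg body weight: a single dose daily Monday–Thursday and a double dose Friday. Ovariectomy served as the comparison arm. Complete remission was defined as a tumor no longer palpable. Body weight and tumor area changes were also recorded.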

[11] = biological target: T1, Estrogen receptor (Mus musculus); test: Estrogenic activity in uterotrophic test in mice at 0 ug; format: functional; procedure, shortened: as §4
Rattus norvegicus [12] = organism: Rattus norvegicus; test: Complete remission of DMBA-induced hormone-dependent mammary carcinoma tumors in rats at 2.25 mg; format: functional; procedure, shortened: as §7
[13] = biological target: T1, Estrogen receptor (Mus musculus); test: Inhibitory activity in mouse uterine weight test at 50 ug; format: functional
Procedure, shortened: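 Antiuterotrophic (Dorfman) assay in immature 20-day-old female NMRI mice, groups of 10. Uterine growth was stimulated with estrone (0.1 μg) and the test compound was given alongside it, sc daily for 3 days in 0.1 mL olive oil. Uteri were taken 24 h after the last dose. Uterine weight is reported as means ± SD and inhibition as % of the estrone-stimulated response.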

Rattus norvegicus [14] = organism: Rattus norvegicus; test: Percent unchanged tumor size of DMBA-induced hormone-dependent mammary carcinoma tumors in rats at 4.5 mg; format: functional
Rattus norvegicus [15] = organism: Rattus norvegicus; test: Percent unchanged tumor size of DMBA-induced hormone-dependent mammary carcinoma tumors in rats at 2.25 mg; format: functional
Rattus norvegicus [16] = organism: Rattus norvegicus; test: Complete remission of DMBA-induced hormone-dependent mammary carcinoma tumors in rats at 2 mg; format: functional; procedure, shortened: as §7
[17] = biological target: T1, Estrogen receptor (Mus musculus); test: Estrogenic activity in uterotrophic test in mice at 80 ug (experiment 2); format: functional; procedure, shortened: as §6
Rattus norvegicus [18] = organism: Rattus norvegicus; test: (§8) Final number of DMBA-induced hormone-dependent mammary carcinoma tumors in rats at 1 mg; format: functional; procedure, shortened: as §5
[19] = biological target: T1, Estrogen receptor (Mus musculus); test: Antiestrogenic activity in uterotrophic test in mice at 50 ug (experiment 2); format: functional; procedure, shortened: as §3
Rattus norvegicus [20] = organism: Rattus norvegicus; test: Percent change in DMBA-induced hormone-dependent mammary carcinoma tumor area at 2 mg after 28 days; format: functional; procedure, shortened: as §1
Rattus norvegicus [21] = organism: Rattus norvegicus; test: Final number of DMBA-induced hormone-dependent mammary carcinoma tumors in rats at 4 mg; format: functional; procedure, shortened: as §5
Rattus norvegicus [22] = organism: Rattus norvegicus; test: as §8; format: functional; procedure, shortened: as §5; remark: listed apart in the source
Rattus norvegicus [23] = organism: Rattus norvegicus; test: Percent unchanged tumor size of DMBA-induced hormone-dependent mammary carcinoma tumors in rats at 2 mg; format: functional
[24] = biological target: T1, Estrogen receptor (Mus musculus); test: Inhibitory activity in mouse uterine weight test at 500 ug (experiment 2); format: functional; procedure, shortened: as §2
[25] = biological target: T1, Estrogen receptor (Mus musculus); test: Antiestrogenic activity in uterotrophic test in mice at 5 ug (experiment 1); format: functional; procedure, shortened: as §3
[26] = biological target: T1, Estrogen receptor (Mus musculus); test: Estrogenic activity in uterotrophic test in mice at 8 ug (experiment 1); format: functional; procedure, shortened: as §6
Rattus norvegicus [27] = organism: Rattus norvegicus; test: Percent change in body weight DMBA-induced hormone-dependent mammary carcinoma tumors in rats at 2 mg for 7 days; format: functional
Procedure, shortened: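 Sprague-Dawley rats with DMBA-induced, hormone-dependent mammary adenocarcinoma; animals with at least one tumor over 140 mm² were grouped in tens. Dosed subcutaneously in mg/kg body weight: a single daily dose Monday to Thursday, doubled on Friday. Percent change in body weight was recorded over the test alongside tumor area and remission counts, with untreated controls.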

[28] = biological target: T1, Estrogen receptor (Mus musculus); test: Antiestrogenic activity in uterotrophic test in mice at 2.5 ug (experiment 1)
Rattus norvegicus [29] = organism: Rattus norvegicus; test: Percent change in DMBA-induced hormone-dependent mammary carcinoma tumor area at 1 mg after 28 days; format: functional; procedure, shortened: as §1
Mus musculus [30] = organism: Mus musculus; test: Predominant components of vaginal smear at a compound concentration of 50 ug was determined using vaginal cornification test; leucocytes (</= 50%), nucleated and cornified, nucleated cellscharacteristic of antiestrogens; format: functional, organism-based
Rattus norvegicus [31] = organism: Rattus norvegicus; test: Complete remission of DMBA-induced hormone-dependent mammary carcinoma tumors in rats at 4 mg; format: functional; procedure, shortened: as §7
Rattus norvegicus [32] = organism: Rattus norvegicus; test: Progression of DMBA-induced hormone-dependent mammary carcinoma tumors in rats at 2 mg; format: functional
[33] = biological target: T1, Estrogen receptor (Mus musculus); test: Antiestrogenic activity in uterotrophic test in mice at 0 ug (experiment 2); format: functional; procedure, shortened: as §3
[34] = biological target: T1, Estrogen receptor (Mus musculus); test: Antiestrogenic activity in uterotrophic test in mice at 0 ug (experiment 1); format: functional; procedure, shortened: as §3
[35] = biological target: T1, Estrogen receptor (Mus musculus); test: Estrogenic activity in uterotrophic test in mice at 0.8 ug (experiment 1); format: functional; procedure, shortened: as §4
Rattus norvegicus [36] = organism: Rattus norvegicus; test: Partial remission of DMBA-induced hormone-dependent mammary carcinoma tumors in rats at 2 mg; format: functional; procedure, shortened: as §1
Rattus norvegicus [37] = organism: Rattus norvegicus; test: Percent change in body weight DMBA-induced hormone-dependent mammary carcinoma tumors in rats at 18 mg for 7 days; format: functional; settings: in the assay text read “at 1 mg” for “at 18 mg”; procedure, shortened: as §1

Compound: CCCC(c1cccc(O)c1)C(CCC)c1cccc(O)c1 (configuration not stated)
- Change (Rattus norvegicus [1]): 271%
- inhibition [2]: 50%
- Effect [3]: 30.4
- Effect [4]: 28
- No. of tumors (Rattus norvegicus [5]): 1
- Effect [6]: 13.9
- Activity (Mus musculus [7]): inactive
- Tumors (Rattus norvegicus [8]): 17%
- Effect [9]: 17.6
- Tumors (Rattus norvegicus [10]): 52%
- Effect [11]: 11.4
- Tumors (Rattus norvegicus [12]): 25%
- inhibition [13]: 43%
- Tumors (Rattus norvegicus [14]): 27%
- Tumors (Rattus norvegicus [15]): 13%

Compound: CCC(c1cccc(O)c1)C(CC)c1cccc(O)c1 (stereo in doubt; 20)
- Tumors (Rattus norvegicus [16]): 19%
- Effect [17]: 30.5
- No. of tumors (Rattus norvegicus [18]): 37
- Effect [19]: 28.3
- Change (Rattus norvegicus [20]): 11%
- No. of tumors (Rattus norvegicus [21]): 11
- No. of tumors (Rattus norvegicus [22]): 29
- Tumors (Rattus norvegicus [23]): 30%
- inhibition [24]: 40%
- Effect [25]: 23.5
- Effect [26]: 14.4
- Change (Rattus norvegicus [27]): -1.5%
- % inhibition [28]: 27%
- Change (Rattus norvegicus [29]): 47%
- Activity (Mus musculus [30]): Weak activity
- Tumors (Rattus norvegicus [31]): 46%
- Tumors (Rattus norvegicus [32]): 21%
- Effect [33]: 10
- Effect [34]: 12.5
- Effect [35]: 11.8
- Tumors (Rattus norvegicus [36]): 30%
- Change (Rattus norvegicus [37]): -1.6%
